The list is not random: actives were taken first. Their share in the collection is about 2.3%.
TAAR1 antag: antagonists of human TAAR1 | CHO RD-HGA16 TAAR1, Fluo-8 calcium fluorescence, antagonist | hit rate 1.5% among 360,000 | AID 624466 | inhibition, % at 3 µM;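 active = inhibition above a per-plate cutoff, the mean inhibition of test compounds on that plate plus 3 SD, cut at about 49% in these data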;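 also: 0% = DMSO plus EC80 beta-PEA response and 100% = DMSO alone without agonist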
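Test system – hTAAR1-expressing CHO RD-HGA16 cells, Gα16-coupled · Also added – β-PEA at EC80 concentration, post-compound challenge · Compound – 3 µM, single point · Incubation – dye loading 75 min at 37 °C, then 30 min room temperature · Measured by – Fluo-8 intracellular calcium dye fluorescence, real-time kinetic reads · Benchmarks – vehicle and agonist controls · Replicates – singlicate, one well per test compound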
TAAR1 agonist: human TAAR1 agonism; CHO RD-HGA16 TAAR1, Fluo-8 calcium fluorescence; vehicle wells 0%, saturating PEA agonist 100%; activation, % at 3 µM; hit rate 0.99% among 360,000; AID 624467;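 active = activation above the mean activation of all test compounds in the run plus 3 SD, cut at about 38% in these data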
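System: CHO-derived RD-HGA16 cells with stable Gα16 and human TAAR1. Times: 17-24 h plating, Fluo-8 75 min 37 °C, 30 min RT. Measured by: calcium-sensitive Fluo-8 signal, excitation 470-495, emission 515-575 nm. Read-out basis: % activation relative to PEA EC100 response. Control set: DMSO and PEA EC100. Repeats: no replicates (n 1).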
OXTR potentiator: potentiates the human oxytocin receptor response | activation, % at 3 µM | P30559 | hit rate 0.061% among 320,000 | CHO-OTR cells, Fluo-8 calcium fluorescence, potentiator mode; 0% = oxytocin EC15, 100% = EC100;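 active = activation above that plate's cutoff, the mean activation of tested compounds plus 3 SD, cut at about 6.6% in these data, passing the limit was not always enough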;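 also: 100% uses oxytocin at 75 nM as the full agonist control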
Target sequence (P30559 whole entry, looked up): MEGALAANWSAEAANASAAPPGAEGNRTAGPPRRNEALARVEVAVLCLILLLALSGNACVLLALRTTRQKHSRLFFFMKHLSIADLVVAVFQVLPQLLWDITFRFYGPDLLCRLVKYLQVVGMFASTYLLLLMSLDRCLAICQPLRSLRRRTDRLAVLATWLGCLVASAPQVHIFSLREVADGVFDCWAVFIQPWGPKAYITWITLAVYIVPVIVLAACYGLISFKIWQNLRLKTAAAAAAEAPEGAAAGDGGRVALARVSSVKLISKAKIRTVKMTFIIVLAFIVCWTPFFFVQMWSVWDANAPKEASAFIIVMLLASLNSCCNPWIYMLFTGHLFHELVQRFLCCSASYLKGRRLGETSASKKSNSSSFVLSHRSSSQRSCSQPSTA
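Assay system: CHO cell line stably expressing human OTR. Reagent: EC15 oxytocin agonist. Dosing: single dose, 3.0 µM nominal final compound concentration. Timing: compound 6 min at room temperature before oxytocin, 100 s read. Signal: kinetic Fluo-8 calcium fluorescence. Controls: oxytocin EC15 low and EC100 high.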
V1aR counter: V1a receptor agonism, counter-screen for OXTR agonists. AID 2797. hit rate 0.25% among 320,000. P37288. CHO-V1R cells, Fluo-8 calcium fluorescence, agonist mode; 0% DMSO, 100% 3 nM vasopressin. activation, % at 3 µM;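 active = activation above the mean activation of all tested compounds plus 3 SD, per screening run, cut at about 20% in these data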;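 also: signal is peak over basal fluorescence ratio across a 100 second FLIPR read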
Target sequence (P37288 whole entry, looked up): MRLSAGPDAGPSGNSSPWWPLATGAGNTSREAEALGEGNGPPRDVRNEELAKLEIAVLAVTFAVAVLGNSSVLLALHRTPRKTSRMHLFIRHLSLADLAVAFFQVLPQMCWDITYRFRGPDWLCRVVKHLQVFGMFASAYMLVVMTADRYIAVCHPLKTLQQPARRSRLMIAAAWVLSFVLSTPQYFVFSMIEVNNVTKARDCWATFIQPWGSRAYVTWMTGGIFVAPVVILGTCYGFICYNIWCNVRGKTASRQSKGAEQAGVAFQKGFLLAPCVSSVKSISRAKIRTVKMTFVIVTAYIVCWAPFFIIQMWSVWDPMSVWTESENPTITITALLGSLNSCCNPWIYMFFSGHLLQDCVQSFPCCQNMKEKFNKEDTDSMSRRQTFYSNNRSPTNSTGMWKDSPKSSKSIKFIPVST
OXTR agonist: agonists of human oxytocin receptor | CHO-OTR cells, Fluo-8 calcium fluorescence; normalized: DMSO 0%, oxytocin 100% | AID 2435 | P30559 | hit rate 0.32% among 320,000 | activation, % at 3 µM;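 active = activation above the mean of all tested compounds plus 3 SD, cutoff set per screening run, cut at about 20% in these data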;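 also: peak over basal fluorescence ratio from a 100 s FLIPR kinetic read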
TAAR1 ag conf: human TAAR1 agonism, confirmed; activation, % at 3 µM; shares compounds with TAAR1 agonist; hit rate 82% among 2,400; AID 651783; CHO RD-HGA16 TAAR1, Fluo-8 calcium fluorescence; scaled: DMSO 0%, maximal phenethylamine 100%;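 active = activation above a cutoff set at the run's mean compound activation plus 3 SD, cut at about 39% in these data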
Ga16 ag counter: counter-screen for TAAR1 agonists: nonselective agonists in parental cells; CHO-Ga16 parental, Fluo-8 calcium fluorescence; normalized to maximal ATP response, DMSO zero; AID 651787; hit rate 50% among 2,400; activation, % at 3 µM; shares compounds with TAAR1 agonist;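 active = activation above the run cutoff, the mean activation over all tested wells plus 3 SD, cut at about 12% in these data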;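 also: 0% = DMSO wells and 100% = maximal ATP response on the peak over basal ratio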
TAAR1 desens: counter-screen for human TAAR1 agonists: agonists that desensitize TAAR1; hit rate 46% among 2,400; AID 651951; shares compounds with TAAR1 agonist; inhibition, % at 3 µM; CHO RD-HGA16 hTAAR1, Fluo-8 calcium, beta-PEA response inhibition;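 active = inhibition above the run cutoff, the mean inhibition of all test compounds plus 3 SD, cut at about 49% in these data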;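 also: beta-PEA stimulus applied at its EC80; loss of beta-PEA calcium signal after compound pretreatment read as receptor desensitization; 0% = DMSO with beta-PEA at EC80 and 100% = DMSO alone without agonist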
Ga16 antag count: counter-screen for TAAR1 agonists: nonselective Ga16 antagonists; shares compounds with TAAR1 agonist; CHO-Ga16 ATP-induced calcium, Fluo-8 fluorescence; inhibition, % at 3 µM; hit rate 39% among 2,400; AID 651952;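 active = inhibition above the plate's mean compound inhibition plus 3 SD, computed per plate, cut at about 22% in these data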;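 also: 0% = EC80 ATP with DMSO and 100% = DMSO wells without ATP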
Starred values were filed as active, the others as inactive; nt = no result given.

SMILES	TAAR1 antag	TAAR1 agonist	OXTR potentiator	V1aR counter	OXTR agonist	TAAR1 ag conf	Ga16 ag counter	TAAR1 desens	Ga16 antag count
COC(=O)c1ccccc1Sc1ncnc2onc(C)c12	-0.6	4.4	-6.8	0.0	-0.6	nt	nt	nt	nt
Nc1nonc1-n1nnc(C(=O)N/N=C/c2cccc(Cl)c2)c1-c1ccc2c(c1)OCO2	28.6	14.6	-9.9	2.7	1.4	nt	nt	nt	nt
OCCN1CCN(CC(O)COc2ccc(C34CC5CC(CC(C5)C3)C4)cc2)CC1 (centres undefined)	-6.1	19.8	-29.4	4.6	12.1	nt	nt	nt	nt
O=C(O)c1ccccc1-c1ccc(/C=C/c2cc(C(F)(F)F)[nH]c(=O)n2)o1	32.8	236.9*	nt	nt	nt	69.0*	117.2*	24.9	27.6*
C[C@@H]1CN([C@@H](C)CO)C(=O)c2cc(Br)cnc2O[C@@H]1CN(C)Cc1ccccn1	2.5	3.5	nt	nt	nt	nt	nt	nt	nt
Cc1ccc2nc(C(F)(F)F)c(C#N)c(N)c2c1	-3.0	9.3	1.3	1.2	0.4	nt	nt	nt	nt
CCOC(=O)[C@]12CCC=C1N(Cc1ccc3c(c1)OCO3)C(=O)[C@H](CC(=O)NCCc1ccccc1OC)C2	38.1	60.1*	nt	nt	nt	91.0*	2.9	76.2*	-2.2
Nc1cnnc(N/N=C\c2ccccc2)c1Cl	-17.4	45.8*	1.6	0.3	-0.2	68.5*	0.1	22.2	5.0
Cc1cc(C(=O)N/N=C/c2cc(Br)ccc2OC(=O)c2ccccc2Cl)n[nH]1	33.9	3.3	-2.8	0.8	-0.4	nt	nt	nt	nt
Cc1cc(N2CCN(C(=O)OC(C)(C)C)C[C@H]2C)ccc1N1CC[C@@H](O)C1	-11.3	4.7	nt	nt	nt	nt	nt	nt	nt
CCOc1ccccc1N1CCN(Cc2cn[nH]c2-c2ccc(F)cc2)CC1	-29.4	95.1*	1.0	18.0	10.4	82.5*	40.9*	22.2	11.9
O=C(Nc1ccc(F)cc1)c1cccc(N2C(=O)C3C4CCC(C4)C3C2=O)c1 (centres undefined)	2.4	5.0	-9.4	2.3	2.5	nt	nt	nt	nt
Cc1nc(N)nc(N)c1/C=C/C(C)(C)c1ccc(Cl)cc1	40.5	53.5*	nt	nt	nt	71.9*	41.8*	72.2*	48.0*
N=C1C(c2ccccc2)=C(O)CN1CCO	4.4	3.4	4.6	1.0	0.1	nt	nt	nt	nt
CCCCc1c(-c2ccccc2Br)ncn1CCc1ccccc1OC	83.4*	70.4*	nt	nt	nt	73.4*	7.2	82.5*	39.0*
COc1ccc(C(=O)CC(=O)C(=O)Nc2ccccc2C(F)(F)F)cc1	73.3*	93.8*	-10.5	0.5	0.7	132.2*	119.9*	86.7*	76.6*
O=C(NCc1ccccc1)c1onc(CSc2ccc(Cl)cc2)c1C(=O)NCC1CC1	-0.4	6.7	-4.4	2.7	0.6	nt	nt	nt	nt
O=C(NCCc1ccccc1)C(=O)NCC1OCCN1S(=O)(=O)c1ccc2c(c1)OCCO2 (centres undefined)	32.8	58.4*	-14.1	2.3	-0.1	77.0*	5.7	58.1*	20.7
CCOC(=O)C(NCCc1ccccc1)(NC(=O)CC)C(F)(F)F (centres undefined)	51.6*	94.2*	-5.3	1.1	-1.1	97.8*	4.7	80.0*	-2.4
CN(C)CCCN(C(=O)c1ccc(S(=O)(=O)N(C)C2CCCCC2)cc1)c1nc2ccc(F)cc2s1	20.0	47.0*	-4.9	1.7	6.1	48.6*	21.9*	48.9*	32.5*
COc1ccc(/C=C2/SC(=S)N(Cc3ccccc3)C2=O)cc1O	-44.3	15.1	nt	nt	nt	nt	nt	nt	nt
CC(OC(=O)C1CC2CCCC(C1)C2=O)C(=O)Nc1cccc([N+](=O)[O-])c1 (centres undefined)	-7.9	8.1	-9.5	2.1	1.3	nt	nt	nt	nt
Cc1cccc(OCCCN2CCC(C(O)(c3ccccc3)c3ccccc3)CC2)c1	38.1	41.1*	nt	nt	nt	32.3	15.8*	26.9	29.7*
Cc1ccc(Cl)c2sc(NC(=O)C3=COCCO3)nc12	11.1	60.8*	-11.9	0.8	6.6	12.7	20.1*	10.7	12.6
COc1ccc(C2C=C(c3ccc(C)cc3)Nc3ncnn32)cc1 (centres undefined)	5.0	-2.4	nt	nt	nt	nt	nt	nt	nt
SMILES	TAAR1 antag	TAAR1 agonist	OXTR potentiator	V1aR counter	OXTR agonist	TAAR1 ag conf	Ga16 ag counter	TAAR1 desens	Ga16 antag count
O=c1[nH]c(=O)n(-c2ccccc2)c2c1C(C(F)(F)F)(C(F)(F)F)N=C(CCC1CCCCC1)N2	-2.2	47.4*	-4.7	1.6	4.4	100.9*	70.5*	95.4*	51.6*
Cc1cc(C)c(OCC(=O)Nc2ccc(NC(=O)c3ccco3)cc2)c([N+](=O)[O-])c1	6.5	3.3	-2.6	0.8	0.3	nt	nt	nt	nt
Cc1cc(C(C)(C)CC(C)(C)C)ccc1OCCOCC[N+](C)(C)Cc1ccccc1	75.1*	81.4*	-10.2	21.3*	36.7*	69.1*	66.2*	45.4	66.7*
O=C(NCc1ccccc1)Nc1nnc([C@@H]2C[C@H](O)[C@@H](CO)O2)s1	-23.0	0.8	nt	nt	nt	nt	nt	nt	nt
COc1cc(OC)c(NC(=O)NNC(=O)C(=O)NC2CC2)cc1Cl	-4.6	-0.5	nt	nt	nt	nt	nt	nt	nt
CC(Sc1ccccc1)C(=O)NCCc1ccccc1 (centres undefined)	-9.7	42.0*	-4.7	0.2	-1.9	74.4*	0.8	26.4	1.7
CCCCC(CC)CNC(=O)C1C2C=CC(C2)C1C(=O)O (centres undefined)	49.3*	77.8*	-3.0	0.6	-0.6	89.8*	5.1	50.9*	-3.4
COc1cc(CNCCc2ccccc2)ccc1OCc1ccc(Cl)nc1	7.2	53.9*	-10.4	6.7	15.3	70.6*	9.8	43.0	11.6
O=C1c2cccc3cccc(c23)C(=O)N1c1ccc(O)cc1	-11.2	2.4	2.1	-0.8	0.3	nt	nt	nt	nt
CC1=C(C)CS(=O)N(S(=O)(=O)c2ccccc2)C1 (centres undefined)	9.1	72.8*	2.7	9.8	8.7	67.7*	32.8*	22.9	20.7
CC(=O)N1CCCc2cc(S(=O)(=O)N3CCCC(C(=O)N4CCN(c5ccccc5)CC4)C3)ccc21 (centres undefined)	32.5	11.1	-22.6	7.9	11.2	nt	nt	nt	nt
CN1OC[C@@H]2CN(Cc3cc(Cl)cc(Cl)c3)[C@H](c3cccc(Br)c3)C[C@@H]21	-4.9	-1.5	nt	nt	nt	nt	nt	nt	nt
CNC(=O)C[C@H]1C(=O)N(CCc2ccccc2)C[C@@H]1Cc1ccccc1	-0.4	3.1	nt	nt	nt	nt	nt	nt	nt
CN1CCC(Oc2ccccc2Sc2ccc(C(F)(F)F)cc2)CC1	2.2	2.3	-7.1	8.4	15.5	nt	nt	nt	nt
C[C@H](CO)N1C[C@H](C)[C@@H](CN(C)C(=O)Nc2cccc(C(F)(F)F)c2)OCc2cn(nn2)CCCC1=O	17.3	4.2	nt	nt	nt	nt	nt	nt	nt
